# Laboratory results: publication PMC2720137 (Cancer cell, 2008)
# Legend:
# [1] = target: Myc-tagged p110α-H1047R I800L (Homo sapiens, UniProt P42336, H1047R/I800L); experiment: In vitro PI3K assay, I800L mutant; type: biochemical; conditions: I800L vs p110α-H1047R, 10 μM ATP
# [2] = test system: Myc-tagged p110α-H1047R I800M; type: biochemical, human; conditions: I800M vs p110α-H1047R, 10 μM ATP
# [3] = test system: Myc-tagged p110α-H1047R L814C; type: biochemical, human; conditions: L814C vs p110α-H1047R, 10 μM ATP
# [4] = test system: MCF10A cells expressing p110α-H1047R I800L; experiment: MCF10A EGF-independent growth; type: cell-based, human; conditions: media lacking EGF, Alamar Blue
# How it was run: (§1)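 MCF10A cells were retrovirally transduced with pMIG p110α-H1047R mutants (IRES-GFP) after EcoR nucleofection, then FACS-sorted to >95% GFP+. Cells were seeded at 2 × 10^3 per 96-well in growth medium, and after 2 days switched to EGF-free medium with PI3K inhibitors (DMSO stocks 1:1000). Every 2 days: resazurin (120 µg/ml stock, 1:20) added for 2 h at 37°C plus 15 min RT, fluorescence read at ex 520/em 590 nm, and medium refreshed. Mean ± SEM.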
# [5] = test system: MCF10A cells expressing p110α-H1047R I800M; experiment: MCF10A EGF-independent growth; type: cell-based, human; conditions: media lacking EGF, Alamar Blue
# How it was run: as §1
# [6] = test system: MCF10A cells expressing p110α-H1047R L814C; experiment: MCF10A EGF-independent growth; type: cell-based, human; conditions: media lacking EGF, Alamar Blue
# How it was run: as §1
# [7] = test system: phospho-Akt (Thr308, Ser473) in I800L MCF10A cells; experiment: Phospho-Akt western blot, I800L MCF10A cell line; type: cell-based, human; conditions: for resistance of phospho-Akt levels: 1 hour treatment, serial dilutions; for change in inhibitor sensitivity of phospho-308 Akt: seen in phospho-308 Akt but not phospho-473
# [8] = test system: phospho-Akt (Thr308, Ser473) in I800M MCF10A cells; experiment: Phospho-Akt western blot, I800M MCF10A cell line; type: cell-based, human; conditions: 1 hour treatment, serial dilutions
# [9] = test system: phospho-Akt (Thr308, Ser473) in L814C MCF10A cells; experiment: Phospho-Akt western blot, L814C MCF10A cell line; type: cell-based, human; conditions: 1 hour treatment, serial dilutions
# [10] = test system: PI4KIIIβ with the mutation corresponding to Y836M; conditions: ref Balla et al., 2008; cited from earlier work
# [11] = test system: YRP1-pURA3-2μ-GAL1-p110αH1047R-CAAX; experiment: Reverse halo assay; type: cell-based, S. cerevisiae; conditions: 10 μl of a 10 mM DMSO stock spotted on cellulose disc, SD −URA +Galactose
# p110α = conditions: ref Brunn et al., 1996; Vlahos et al., 1994; cited from earlier work
# [12] = test system: S. cerevisiae overexpressing membrane-localized p110α; conditions: ref Rodriguez-Escudero et al., 2005; cited from earlier work
# [13] = test system: drug-permeablized YRP1 strain expressing p110α-CAAX; experiment: Rescue of PI3K-induced growth inhibition, yeast serial dilutions; type: cell-based, S. cerevisiae; conditions: 5 μM PI-103, galactose
# [14] = test system: wild-type AFS92 strain expressing p110α-CAAX; experiment: as above; type: cell-based, S. cerevisiae; conditions: 5 μM PI-103, galactose
# [15] = test system: phospho-Akt in p110α-expressing MCF10A cell lines; type: cell-based, human; conditions: 30 μM PI-103, 1 hour, after 24 hours EGF starvation, all cell lines
# How it was run: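 GFP-sorted MCF10A lines transduced with p110α mutants, at 40-70% confluence, were starved 24 h in MCF10A medium lacking EGF and insulin. They were then given normal growth medium and/or inhibitor (DMSO control) for 60 min. Cells were lysed in PI3K lysis buffer (50 mM Tris pH 7.4, 300 mM NaCl, 1% Triton X-100, phosphatase/protease inhibitors) and western blotted for phospho-Akt.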
# Sequence of Myc-tagged p110α-H1047R I800L (P42336 whole entry I800L/H1047R): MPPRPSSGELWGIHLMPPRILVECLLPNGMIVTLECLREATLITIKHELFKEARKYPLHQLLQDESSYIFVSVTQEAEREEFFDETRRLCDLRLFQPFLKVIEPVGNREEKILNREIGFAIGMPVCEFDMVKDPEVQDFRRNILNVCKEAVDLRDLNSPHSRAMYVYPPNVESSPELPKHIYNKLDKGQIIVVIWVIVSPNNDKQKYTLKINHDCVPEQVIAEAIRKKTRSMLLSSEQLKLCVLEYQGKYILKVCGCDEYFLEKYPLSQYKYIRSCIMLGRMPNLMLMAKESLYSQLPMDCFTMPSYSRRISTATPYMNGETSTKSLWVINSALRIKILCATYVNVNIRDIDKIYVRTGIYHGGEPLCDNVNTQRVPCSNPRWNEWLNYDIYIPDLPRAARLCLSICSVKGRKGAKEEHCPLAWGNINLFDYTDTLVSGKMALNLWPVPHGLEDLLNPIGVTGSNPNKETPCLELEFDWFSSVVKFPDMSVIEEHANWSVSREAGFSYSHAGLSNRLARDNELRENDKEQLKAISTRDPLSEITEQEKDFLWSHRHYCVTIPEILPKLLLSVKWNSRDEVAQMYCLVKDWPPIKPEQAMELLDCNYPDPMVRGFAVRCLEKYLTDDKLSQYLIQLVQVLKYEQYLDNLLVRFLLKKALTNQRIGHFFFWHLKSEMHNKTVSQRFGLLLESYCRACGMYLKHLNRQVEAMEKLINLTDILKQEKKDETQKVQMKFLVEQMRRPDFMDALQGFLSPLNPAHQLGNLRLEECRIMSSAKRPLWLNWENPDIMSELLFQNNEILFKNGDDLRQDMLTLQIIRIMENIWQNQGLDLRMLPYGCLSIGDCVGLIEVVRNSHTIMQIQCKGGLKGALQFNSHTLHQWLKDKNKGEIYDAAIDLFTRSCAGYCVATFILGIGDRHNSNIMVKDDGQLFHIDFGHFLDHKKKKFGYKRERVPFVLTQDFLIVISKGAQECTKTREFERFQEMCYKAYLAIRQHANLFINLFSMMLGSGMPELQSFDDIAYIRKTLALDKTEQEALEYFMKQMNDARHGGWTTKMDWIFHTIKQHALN
SMILES,decrease in inhibitor potency (mutant IC50 / WT IC50) [1],decrease in inhibitor potency (mutant IC50 / WT IC50) [2],inhibitor resistance of EGF-independent growth [4],inhibitor resistance of EGF-independent growth [5],sensitization of cell growth [6],resistance of phospho-Akt levels [7],resistance of phospho-Akt levels [8],sensitization of phospho-Akt levels [9],growth halo in reverse halo assay [11],also measured
CC(=O)Nc1nc(C)c(-c2ccc(Cl)c(S(=O)(=O)NCCO)c2)s1 [PIK-93],5-10 fold,5-10 fold,most pronounced,most pronounced,strong sensitization,approximately 3 fold,approximately 10 fold,~30 fold,–,drug sensitization (mutant IC50 / WT IC50) [3]: approximately 100 fold; drug resistance of active mutant kinase [10]: resistant
COc1ccc2c(c1OC)N=C(NC(=O)c1cccnc1)N1CCN=C21 [PIK-90],5-10 fold,5-10 fold,most pronounced,most pronounced,strong sensitization,approximately 3 fold,–,approximately 5 fold,–,drug sensitization (mutant IC50 / WT IC50) [3]: more than 10 fold
Cc1ccc([N+](=O)[O-])cc1S(=O)(=O)N(C)/N=C/c1cnc2ccc(Br)cn12 [PIK-75],–,–,–,–,–,–,–,–,produced only a thin ring of growth,–
"O=c1cc(N2CCOCC2)oc2c(-c3ccccc3)cccc12 [LY294002, 2-(4-morpholinyl)-8-phenyl-4H-1-benzopyran-4-one]",–,–,–,–,–,–,–,–,did not produce growth halos,potency as inhibitor of p110α and other PI3K family members (p110α): only a μM inhibitor; reversal of p110α-induced growth inhibition [12]: partially reversed
Oc1cccc(-c2nc(N3CCOCC3)c3oc4ncccc4c3n2)c1 [PI-103],5-10 fold,5-10 fold,less dramatic,less dramatic,minimal or no sensitization,Significant resistance is not observed,Significant resistance is not observed,–,–,rescue of PI3K-induced growth inhibition [13]: completely rescues growth; rescue of PI3K-induced growth inhibition [14]: only partially rescues growth; change in inhibitor sensitivity of phospho-308 Akt [7]: Slight resistance; block of phospho-Akt stimulation by EGF-containing media [15]: blocked
Cn1c(=O)n(-c2ccc(C(C)(C)C#N)cc2)c2c3cc(-c4cnc5ccccc5c4)ccc3ncc21 [BEZ-235],–,–,–,less dramatic,minimal or no sensitization,Significant resistance is not observed,Significant resistance is not observed,sensitization is seen,–,change in inhibitor sensitivity in vitro [1]: sensitized; inhibitor sensitization of EGF-independent growth [4]: sensitized; change in inhibitor sensitivity of phospho-308 Akt [7]: sensitization
COC[C@H]1OC(=O)c2coc3c2[C@@]1(C)C1=C(C3=O)[C@@H]2CCC(=O)[C@@]2(C)C[C@H]1OC(C)=O [wortmannin],–,–,–,–,–,–,–,–,did not produce growth halos,drug resistance of active mutant kinase [10]: resistant
